In ChEMBL document CHEMBL1148393, “SAR studies of dihydro-beta-agarofuran sesquiterpenes as inhibitors of the multidrug-resistance phenotype in a Leishmania tropica line overexpressing a P-glycoprotein-like transporter” (J Med Chem, 2004):

What was measured:
Type in all cases: functional
Leishmania tropica [1] = assay: Percentage of growth inhibition of multidrug resistance Leishmania tropica Lines at 1 uM.
How it was run: (§1)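 Log-phase MDR promastigotes were plated at 3 × 10⁵ cells/well in RPMI 1640-modified medium with 20% FBS and 150 µM DNM. Sesquiterpenes (DMSO stocks diluted in medium) were added and cells kept 72 h at 28 °C. MTT was added for 4 h, formazan dissolved in 20% SDS and A540 read. Growth inhibition is relative to DNM-treated controls without modulator.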

Leishmania tropica [2] = assay: Percentage of growth inhibition of multidrug resistance Leishmania tropica Lines at 3 uM; how it was run: as §1
Leishmania tropica [3] = assay: Percentage of growth inhibition of wild type Leishmania tropica Lines at 3 uM.
How it was run: (§2)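 Intrinsic toxicity on the wild-type L. tropica LRC clone, with no DNM present. Log-phase promastigotes were plated at 3 × 10⁵ cells/well in RPMI 1640-modified medium with 20% FBS, with sesquiterpene diluted from DMSO stocks, for 72 h at 28 °C. MTT was added for 4 h, then 20% SDS, and A540 read. Percent growth inhibition is taken against untreated control absorbance.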

Leishmania tropica [4] = assay: Percentage of growth inhibition of multidrug resistance Leishmania tropica Lines at 7 uM.; how it was run: as §1
Leishmania tropica [5] = assay: Percentage of growth inhibition of multidrug resistance Leishmania tropica Lines at 15 uM; how it was run: as §1
Leishmania tropica [6] = assay: Percentage of growth inhibition of wild type Leishmania tropica Lines at 7 uM.; how it was run: as §2
Leishmania tropica [7] = assay: (§3) Percentage of growth inhibition of wild type Leishmania tropica lines at 15 uM; how it was run: as §2
Leishmania tropica [8] = assay: Percent growth inhibition of wild type Leishmania tropica at 1 uM; how it was run: as §2
Leishmania tropica [9] = assay: as §3; remark: listed apart in the source
How it was run: (§4)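 WT L. tropica LRC-strain promastigotes (log phase, RPMI 1640-modified medium + 20% heat-inactivated FBS, 28 °C) seeded at 3 × 10⁵ cells/well and exposed without DNM to sesquiterpenes diluted from DMSO stocks. After 72 h at 28 °C, MTT (5 mg/mL in PBS) was added for 4 h, formazan dissolved in 20% SDS, A540 read. Growth inhibition (%) calculated relative to untreated control absorbance.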

Leishmania tropica [10] = assay: Percentage of growth inhibition of multidrug resistance Leishmania tropica Lines at 3 uM.; how it was run: as §1
Leishmania tropica [11] = assay: Percentage of growth inhibition of multidrug resistance Leishmania tropica Lines at 7 uM; Value ranges from 0 to 6%; how it was run: as §1
Leishmania tropica [12] = assay: Percentage of growth inhibition of multidrug resistance Leishmania tropica Lines at 1 uM; how it was run: as §1
Leishmania tropica [13] = assay: Percentage of growth inhibition of wild type Leishmania tropica Lines at 3 uM; how it was run: as §4
Leishmania tropica [14] = assay: Percentage of growth inhibition of wild type Leishmania tropica Lines at 7 uM; how it was run: as §4

SMILES | inhibition at 1 µM (Leishmania tropica [1]) [%] | inhibition at 3 µM (Leishmania tropica [2]) [%] | inhibition at 3 µM (Leishmania tropica [3]) [%] | inhibition at 7 µM (Leishmania tropica [4]) [%] | inhibition at 15 µM (Leishmania tropica [5]) [%] | inhibition at 7 µM (Leishmania tropica [6]) [%] | inhibition at 15 µM (Leishmania tropica [7]) [%] | inhibition at 1 µM (Leishmania tropica [8]) [%] | inhibition at 15 µM (Leishmania tropica [9]) [%] | inhibition at 3 µM (Leishmania tropica [10]) [%] | inhibition at 7 µM (Leishmania tropica [11]) [%] | inhibition at 1 µM (Leishmania tropica [12]) [%] | inhibition at 3 µM (Leishmania tropica [13]) [%] | inhibition at 7 µM (Leishmania tropica [14]) [%]
CCCCCCCCCCCC(=O)O[C@@H]1C2C[C@H](OC(=O)c3ccco3)[C@]3(C)[C@@H](OC(C)=O)[C@@H](OC(C)=O)C[C@](C)(O)C13OC2(C)C (stereo partly specified) | < 6 | 8.8 | < 6 | 29.2 | 80.5 | < 6 | < 6 | < 6 |  |  |  |  |  | 
CC(=O)O[C@H]1[C@@H](OC(=O)c2ccccc2)C[C@](C)(O)C23OC(C)(C)C(C[C@H](OC(=O)c4ccco4)[C@]12C)[C@H]3O (stereo partly specified) | < 6 | 11.1 | < 6 | 41.1 | 81.9 | < 6 |  | < 6 | 8 |  |  |  |  | 
CC(=O)O[C@H]1C[C@](C)(O)C23OC(C)(C)C(C[C@H](OC(=O)c4ccco4)[C@]2(C)[C@H]1OC(C)=O)[C@H]3OC(=O)C(F)(F)F (stereo partly specified) | < 6 |  | < 6 |  | 7.1 | < 6 | < 6 | < 6 |  | 6 | 6 |  |  | 
CC(=O)O[C@H]1[C@@H](OC(=O)c2ccccc2)C[C@](C)(O)C23OC(C)(C)C(C[C@H](OC(=O)c4ccco4)[C@]12C)[C@H]3OC(=O)c1ccco1 (stereo partly specified) |  | 74.8 |  | 93.7 | 92.7 |  |  | < 6 | 35.3 |  |  | 11.7 | 16.5 | 21.4
CC(=O)O[C@H]1[C@@H](OC(=O)c2ccco2)C[C@](C)(O)C23OC(C)(C)C(C[C@H](OC(=O)c4ccco4)[C@]12C)[C@H]3O (stereo partly specified) | < 6 |  | < 6 | 28.5 | 44.5 | < 6 | < 6 | < 6 |  | < 6 |  |  |  | 
COc1ccc(C(=O)O[C@@H]2C3C[C@H](OC(=O)c4ccco4)[C@]4(C)[C@@H](OC(C)=O)[C@@H](OC(C)=O)C[C@](C)(O)C24OC3(C)C)cc1 (stereo partly specified) |  | 35.4 | < 6 | 85 | 98.4 | < 6 |  | < 6 | 17.2 |  |  | 11.9 |  | 
CCCCCCCCCCCC(=O)O[C@@H]1C2C[C@H](OC(=O)c3ccco3)[C@]3(C)[C@@H](OC(C)=O)[C@@H](OC(=O)c4ccccc4)C[C@](C)(O)C13OC2(C)C (stereo partly specified) | < 6 |  | < 6 |  | 9.2 | < 6 | < 6 | < 6 |  | 6 | 6 |  |  | 
CC(=O)O[C@H]1[C@@H](OC(=O)c2ccccc2)C[C@](C)(O)C23OC(C)(C)C(C[C@H](OC(=O)c4ccco4)[C@]12C)[C@H]3OC(=O)C(C)(C)C (stereo partly specified) | < 6 |  | < 6 | 25.9 | 77.6 | < 6 | < 6 | < 6 |  | 11.2 |  |  |  | 
CC(=O)O[C@H]1[C@@H](OC(=O)c2ccccc2)C[C@](C)(O)C23OC(C)(C)C(C[C@H](OC(=O)c4ccco4)[C@]12C)[C@H]3OC(=O)C(F)(F)F (stereo partly specified) | < 6 |  | < 6 | 9.7 | 36.9 | < 6 | < 6 | < 6 |  | < 6 |  |  |  | 
CC(=O)O[C@@H]1C2C[C@H](OC(=O)c3ccco3)[C@]3(C)[C@@H](OC(C)=O)[C@@H](OC(=O)c4ccccc4)C[C@](C)(O)C13OC2(C)C (stereo partly specified) | < 6 |  | < 6 | 14.3 | 45 | < 6 | < 6 | < 6 |  | 6 |  |  |  | 
CC(=O)O[C@H]1C[C@](C)(O)C23OC(C)(C)C(C[C@H](OC(=O)c4ccco4)[C@]2(C)[C@H]1OC(C)=O)[C@H]3OC(=O)C(C)(C)C (stereo partly specified) |  | 44.5 | < 6 | 82.5 | 96.7 | < 6 | < 6 | < 6 |  |  |  | 18.1 |  | 
CC(=O)O[C@H]1[C@@H](OC(=O)c2ccco2)C[C@](C)(O)C23OC(C)(C)C(C[C@H](OC(=O)c4ccco4)[C@]12C)[C@H]3OC(=O)c1ccco1 (stereo partly specified) |  | 52.9 |  | 86.2 | 93.5 |  |  | < 6 | 23.4 |  |  | 10 | 13.8 | 18.1
CC(=O)O[C@H]1C[C@](C)(O)C23OC(C)(C)C(C[C@H](OC(=O)c4ccco4)[C@]2(C)[C@H]1OC(C)=O)[C@H]3O (stereo partly specified) | < 6 |  | < 6 |  | 10.9 | < 6 | < 6 | < 6 |  | < 6 | 6 |  |  | 
CC(=O)O[C@H]1C[C@](C)(O)C23OC(C)(C)C(C[C@H](OC(=O)c4ccco4)[C@]2(C)[C@H]1OC(C)=O)[C@H]3OC(=O)c1ccc([N+](=O)[O-])cc1 (stereo partly specified) | < 6 |  | < 6 | 15.5 | 59.5 | < 6 | < 6 | < 6 |  | 6 |  |  |  | 
CC(=O)O[C@H]1C[C@](C)(O)C23OC(C)(C)C(C[C@H](OC(=O)c4ccco4)[C@]2(C)[C@H]1OC(C)=O)[C@H]3OC(C)=O (stereo partly specified) | < 6 |  | < 6 | 17.1 | 50.6 | < 6 | < 6 | < 6 |  | < 6 |  |  |  | 
CC(=O)O[C@H]1[C@@H](O)C[C@](C)(O)C23OC(C)(C)C(C[C@H](OC(=O)c4ccco4)[C@]12C)[C@H]3OC(=O)c1ccco1 (stereo partly specified) | < 6 |  | < 6 | 9.1 | 28.7 | < 6 | < 6 | < 6 |  | 6 |  |  |  | 
CC(=O)O[C@H]1CC[C@](C)(O)C23OC(C)(C)C(C[C@H](OC(=O)c4ccco4)[C@]12C)[C@H]3OC(=O)c1ccco1 (stereo partly specified) |  | 66.9 |  | 89 | 89.9 |  |  | < 6 | 24.6 |  |  | 20.3 | 14.8 | 16.4
